Measurements as given in ChEMBL document CHEMBL4396879, “Conjugation of Short Peptides to Dibenzodiazepinone-Type Muscarinic Acetylcholine Receptor Ligands Determines M2R Selectivity” (J Med Chem, 2019).

Tests used:
[1] = biological target: T1, Muscarinic acetylcholine receptor M5 (Homo sapiens, UniProt P08912); assay: Displacement of [3H]-NMS from human muscarinic M5 receptor expressed in CHO-K9 cells after 3 hrs by microbeta2 scintillation counting method; type: cell-based
T1 sequence (P08912 whole entry): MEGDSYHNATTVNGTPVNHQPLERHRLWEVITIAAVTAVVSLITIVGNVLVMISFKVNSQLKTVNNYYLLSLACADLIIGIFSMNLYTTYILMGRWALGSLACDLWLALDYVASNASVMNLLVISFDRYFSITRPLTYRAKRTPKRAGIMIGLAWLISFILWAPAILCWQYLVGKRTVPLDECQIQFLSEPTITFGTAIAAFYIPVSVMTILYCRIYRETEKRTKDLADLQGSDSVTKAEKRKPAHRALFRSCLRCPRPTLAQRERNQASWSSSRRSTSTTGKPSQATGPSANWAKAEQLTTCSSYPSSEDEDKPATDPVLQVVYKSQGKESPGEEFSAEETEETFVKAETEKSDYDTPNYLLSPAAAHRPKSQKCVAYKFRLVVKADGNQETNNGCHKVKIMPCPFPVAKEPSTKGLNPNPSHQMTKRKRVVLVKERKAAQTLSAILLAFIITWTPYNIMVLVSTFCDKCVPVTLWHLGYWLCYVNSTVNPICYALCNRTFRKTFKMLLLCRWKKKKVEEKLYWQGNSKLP
Summary of the method: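 [3H]NMS competition binding on intact CHO-hMxR cells in L15 medium with 1% BSA, 3 h at 22 ± 1 °C with gentle shaking. [3H]NMS was 0.2 nM (M1, M2, M3), 0.1 nM (M4) or 0.3 nM (M5). […] Cells were lysed in urea/acetic acid/Triton and counted by liquid scintillation. Ki from Cheng-Prusoff. Triplicates, ≥3 experiments.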

[2] = biological target: Muscarinic acetylcholine receptor M2 and M5 (Homo sapiens) (UniProt P08172+P08912); assay: Selectivity ratio of Ki for human muscarinic M5 receptor expressed in CHO-K9 cells to Ki for human muscarinic M2 receptor expressed in CHO-K9 cells; type: cell-based
Summary of the method: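 Ratio of mean Ki values. Each Ki came from an individual [3H]NMS competition experiment at the given CHO-hMxR subtype, converting IC50 to Ki by Cheng-Prusoff before averaging.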

[3] = biological target: T2, Muscarinic acetylcholine receptor M2 (Homo sapiens) (UniProt P08172); assay: (§1) Antagonist activity at human muscarinic M2 receptor expressed in HEK293 cells co-expressing HA-Galphaq/i5 assessed as inhibition of carbachol-induced IP1 accumulation pre-incubated for 30 mins followed by carbachol addition and measured after 1 hr by HTRF assay; type: functional, cell-based
T2 sequence (whole entry): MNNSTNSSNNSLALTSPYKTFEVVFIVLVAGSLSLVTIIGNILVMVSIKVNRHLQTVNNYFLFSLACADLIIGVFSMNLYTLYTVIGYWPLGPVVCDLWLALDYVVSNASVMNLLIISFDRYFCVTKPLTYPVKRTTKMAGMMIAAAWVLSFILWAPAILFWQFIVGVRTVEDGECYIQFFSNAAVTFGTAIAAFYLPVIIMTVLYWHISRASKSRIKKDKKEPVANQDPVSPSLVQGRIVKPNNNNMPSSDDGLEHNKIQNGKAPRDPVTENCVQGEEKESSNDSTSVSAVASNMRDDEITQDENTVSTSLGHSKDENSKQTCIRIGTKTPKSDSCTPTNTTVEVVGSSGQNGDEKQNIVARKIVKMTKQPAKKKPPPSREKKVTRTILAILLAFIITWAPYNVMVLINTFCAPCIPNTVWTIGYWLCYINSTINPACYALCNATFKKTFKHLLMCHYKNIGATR
Summary of the method: (§2)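 HEK-293 cells transiently cotransfected (receptor plus HA-tagged Gαqi5), detached after 1 day and seeded at 10,000 cells/well for 24 h at 37 °C. Duplicates.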

[4] = biological target: T3, Muscarinic acetylcholine receptor M2 (Homo sapiens, UniProt P08172); assay: as §1; type: functional, cell-based; summary of the method: as §2
T3 sequence (P08172 whole entry): T2 sequence (whole entry)

[5] = Stability of the compound in human plasma used as 1:2 ratio of plasma to pH 7.4 PBS assessed as intact compound at 100 uM incubated for 6 hr […]; type: ADME, cell-free; conditions: plasma diluted with PBS (1:2), read-out: Stability
[6] = Stability of the compound in human plasma used as 1:2 ratio of plasma to pH 7.4 PBS assessed as intact compound at 100 uM incubated for 24 hr […]; type: ADME, cell-free; conditions: plasma diluted with PBS (1:2), read-out: Stability
[7] = biological target: T2, Muscarinic acetylcholine receptor M2 (Homo sapiens); assay: Competitive displacement of [3H]-NMS from human muscarinic M2 receptor expressed in CHO-K9 cells using 2 nM [3H]-NMS after 3 hrs by microbeta2 scintillation counting method relative to control; type: cell-based
Summary of the method: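 Intact CHO-hM2R cells incubated at 22 °C with a high [3H]NMS concentration (2 nM). […] Curves were fitted by four-parameter logistic fits. Mean ± SEM from ≥4 experiments in triplicate.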

For `CC(=O)N[C@@H](CCCCN)C(=O)N[C@@H](C)C(=O)N[C@@H](CCCNC(=N)N)C(=O)NCCN1CCN(CCCCC2CCN(CC(=O)N3c4ccccc4NC(=O)c4ccccc43)CC2)CC1`, the Ki [1] was 295 nM, the Ratio Ki [2] was 4900 and the inhibition [3] was “Dose-dependent effect”. The IC50 [4] was 10.5 nM, the remaining at 6 h, 100 µM [5] was greater than 99% and the remaining at 24 h, 100 µM [6] was greater than 99%. The Activity [7] was greater than 95%.
With `CC(=O)N[C@@H](CCCCN)C(=O)N[C@@H](CCCNC(=N)N)C(=O)NCCCCC1CCN(CC(=O)N2c3ccccc3NC(=O)c3ccccc32)CC1` the Ki [1] was 427 nM, the Ratio Ki [2] was 400 and the inhibition [3] was “Dose-dependent effect”. It also gave an IC50 [4] of 93.3 nM, a remaining at 6 h, 100 µM [5] greater than 99% and a remaining at 24 h, 100 µM [6] greater than 99%. The Activity [7] was greater than 95%.
